Experimental data taken from ChEMBL document CHEMBL4270642, “Boronic ester-linked macrocyclic lipopeptides as serine protease inhibitors targeting Escherichia coli type I signal peptidase” (Eur J Med Chem, 2018).
In brackets after ≈: the same amount, converted by molar mass. Square brackets hold non-standard residues; d marks the D form. Peptide text beside a SMILES is read from it. * marks the point of attachment. Benzoyl(4-(4-hexylphenyl)) = CCCCCCc1ccc(-c2ccc(C(=O)*)cc2)cc1; boroAla = C[C@H](N*)B(O)O; Orn = NCCC[C@H](N)C(=O)O

Columns and labels:
[1] = target: Signal peptidase I (Escherichia coli K-12) (UniProt P00803); experiment: Inhibition of Escherichia coli type 1 signal peptidase lepB assessed as residual activity at 5 uM preincubated for 10 mins followed by Dabcyl-VGGTATAYGAFSRPGLE-(EDANS)-OH substrate addition measured after 2 hrs by FRET based assay (reference value: 100%)
How it was run: (§1)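 EcLepB (about 50 nM estimated) preincubated 10 min with compound. Reaction started with Dabcyl/EDANS FRET peptide at 8 µM final (Km 20 µM). Fluorescence followed continuously at 535 nm, 22 °C, for 2 h. Cleavage rates plotted against inhibitor concentration; IC50 from non-linear regression of sigmoidal dose-response curves.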

[2] = target: Signal peptidase I (Escherichia coli K-12) (UniProt P00803); experiment: Inhibition of Escherichia coli type 1 signal peptidase lepB assessed as residual activity at 0.0195 uM preincubated for 10 mins followed by Dabcyl-VGGTATAYGAFSRPGLE-(EDANS)-OH substrate addition measured after 2 hrs by FRET based assay (reference value: 100%); how it was run: as §1
[3] = target: Signal peptidase I (Escherichia coli K-12) (UniProt P00803); experiment: Inhibition of Escherichia coli type 1 signal peptidase lepB assessed as residual activity at 0.0012 uM preincubated for 10 mins followed by Dabcyl-VGGTATAYGAFSRPGLE-(EDANS)-OH substrate addition measured after 2 hrs by FRET based assay (reference value: 100%); how it was run: as §1
[4] = target: Signal peptidase I (Escherichia coli K-12) (UniProt P00803); experiment: Inhibition of Escherichia coli type 1 signal peptidase lepB assessed as residual activity at 1.25 uM preincubated for 10 mins followed by Dabcyl-VGGTATAYGAFSRPGLE-(EDANS)-OH substrate addition measured after 2 hrs by FRET based assay (reference value: 100%); how it was run: as §1
Klebsiella pneumoniae = experiment: Antibacterial activity against Klebsiella pneumoniae ATCC 13883 after 16 to 20 hrs by broth microdilution method; assay type: functional
How it was run: (§2)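 Broth microdilution in cation-adjusted Mueller-Hinton II per EUCAST/CLSI; two-fold compound series 64 down to 0.25 µg/mL final. Inoculum from fresh colonies (non-selective agar, 18-24 h, 35 ± 2 °C), adjusted to 0.5 McFarland, diluted to about 5 × 10^5 CFU/mL final. Static incubation 16-20 h at 35 ± 2 °C; MIC read visually as complete growth inhibition against medium-only wells.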

[5] = Hemolytic activity in human RBC at 100 uM after 45 mins by spectrophotometric method relative to control; assay type: ADME, cell-based, Erythrocyte; conditions: red blood cells (erythrocytes), read-out: Activity
How it was run: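 Heparinized human blood; red cells washed three times in Tyrode buffer pH 7.4. Compound at 100 µM final with 1% DMSO and 50% RBC, shaken (250 rpm) 45 min at 37 °C. Cells pelleted (1000 × g, 10 min); supernatant haemoglobin at 540 nm. Percent lysis relative to buffer-only and 2% Triton X-100 controls.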

Escherichia coli [6] = experiment: Antibacterial activity against Escherichia coli D22 CGSG 5163 harboring Ips mutant after 16 to 20 hrs by broth microdilution method; assay type: functional
How it was run: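 Broth microdilution in cation-adjusted Mueller-Hinton II broth, following EUCAST and CLSI guidelines. Two-fold series at final concentrations 64 down to 0.25 µg/mL, with medium-only and growth controls. Inoculum from fresh colonies (18-24 h, 35 °C ± 2 °C) adjusted to 0.5 McFarland, final ≈5 × 10^5 CFU/mL. Plates incubated unshaken 16-20 h at 35 °C ± 2 °C. MIC read visually as complete inhibition of growth.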

[7] = target: Signal peptidase I (Escherichia coli K-12) (UniProt P00803); experiment: Inhibition of Escherichia coli type 1 signal peptidase lepB assessed as residual activity at 0.0024 uM preincubated for 10 mins followed by Dabcyl-VGGTATAYGAFSRPGLE-(EDANS)-OH substrate addition measured after 2 hrs by FRET based assay (reference value: 100%); how it was run: as §1
[8] = target: Signal peptidase I (Escherichia coli K-12) (UniProt P00803); experiment: Inhibition of Escherichia coli type 1 signal peptidase lepB assessed as residual activity at 0.625 uM preincubated for 10 mins followed by Dabcyl-VGGTATAYGAFSRPGLE-(EDANS)-OH substrate addition measured after 2 hrs by FRET based assay (reference value: 100%); how it was run: as §1
Staphylococcus aureus = experiment: Antibacterial activity against Staphylococcus aureus ATCC 29213 after 16 to 20 hrs by broth microdilution method; assay type: functional; how it was run: as §2
[9] = target: Signal peptidase I (Escherichia coli K-12) (UniProt P00803); experiment: Inhibition of Escherichia coli type 1 signal peptidase lepB assessed as residual activity at 0.3125 uM preincubated for 10 mins followed by Dabcyl-VGGTATAYGAFSRPGLE-(EDANS)-OH substrate addition measured after 2 hrs by FRET based assay (reference value: 100%); how it was run: as §1
Escherichia coli [10] = experiment: Antibacterial activity against tolC deficient Escherichia coli CH3130 after 16 to 20 hrs by broth microdilution method; assay type: functional; how it was run: as §2
[11] = target: Signal peptidase I (Escherichia coli K-12) (UniProt P00803); experiment: Inhibition of Escherichia coli type 1 signal peptidase lepB assessed as residual activity at 0.0781 uM preincubated for 10 mins followed by Dabcyl-VGGTATAYGAFSRPGLE-(EDANS)-OH substrate addition measured after 2 hrs by FRET based assay (reference value: 100%); how it was run: as §1
Signal peptidase I = Signal peptidase I (Escherichia coli K-12, UniProt P00803); experiment: Inhibition of Escherichia coli type 1 signal peptidase lepB preincubated for 10 mins followed by Dabcyl-VGGTATAYGAFSRPGLE-(EDANS)-OH substrate addition measured after 2 hrs by FRET based assay; how it was run: as §1
Escherichia coli [12] = experiment: Antibacterial activity against Escherichia coli ATCC 25922 after 16 to 20 hrs by broth microdilution method; assay type: functional; how it was run: as §2
[13] = target: Signal peptidase I (Escherichia coli K-12) (UniProt P00803); experiment: Inhibition of Escherichia coli type 1 signal peptidase lepB assessed as residual activity at 0.0006 uM preincubated for 10 mins followed by Dabcyl-VGGTATAYGAFSRPGLE-(EDANS)-OH substrate addition measured after 2 hrs by FRET based assay (reference value: 100%); how it was run: as §1
HepG2 = experiment: Cytotoxicity against human HepG2 cells after 72 hrs by FMSA; assay type: cell-based; conditions: HepG2, 72 h
How it was run: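 HepG2 (ATCC) grown in EMEM with 10% FBS, pen/strep, 2 mM L-glutamine, used up to 20 passages. Seeded at 1000 cells/well, cultured overnight, then dosed acoustically from DMSO stocks. Eight two-fold dilutions in duplicate from top 64 or 32 µM; 72 h at 37 °C, 5% CO2. Fluorescein diacetate hydrolysis read at ex 485/em 530 nm; IC50 by non-linear regression.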

[14] = target: Signal peptidase I (Escherichia coli K-12) (UniProt P00803); experiment: Inhibition of Escherichia coli type 1 signal peptidase lepB assessed as residual activity at 2.5 uM preincubated for 10 mins followed by Dabcyl-VGGTATAYGAFSRPGLE-(EDANS)-OH substrate addition measured after 2 hrs by FRET based assay (reference value: 100%); how it was run: as §1
[15] = target: Signal peptidase I (Escherichia coli K-12) (UniProt P00803); experiment: Inhibition of Escherichia coli type 1 signal peptidase lepB assessed as residual activity at 0.0049 uM preincubated for 10 mins followed by Dabcyl-VGGTATAYGAFSRPGLE-(EDANS)-OH substrate addition measured after 2 hrs by FRET based assay (reference value: 100%); how it was run: as §1
[16] = target: Signal peptidase I (Escherichia coli K-12) (UniProt P00803); experiment: Inhibition of Escherichia coli type 1 signal peptidase lepB assessed as residual activity at 0.0098 uM preincubated for 10 mins followed by Dabcyl-VGGTATAYGAFSRPGLE-(EDANS)-OH substrate addition measured after 2 hrs by FRET based assay (reference value: 100%); how it was run: as §1
[17] = target: Signal peptidase I (Escherichia coli K-12) (UniProt P00803); experiment: Inhibition of Escherichia coli type 1 signal peptidase lepB assessed as residual activity at 0.0391 uM preincubated for 10 mins followed by Dabcyl-VGGTATAYGAFSRPGLE-(EDANS)-OH substrate addition measured after 2 hrs by FRET based assay (reference value: 100%); how it was run: as §1
Acinetobacter baumannii = experiment: Antibacterial activity against Acinetobacter baumannii ATCC 19606 after 16 to 20 hrs by broth microdilution method; assay type: functional; conditions: ATCC 19606 = CIP 70.34 = JCM 6841; how it was run: as §2
[18] = target: Signal peptidase I (Escherichia coli K-12) (UniProt P00803); experiment: Inhibition of Escherichia coli type 1 signal peptidase lepB assessed as residual activity at 10 uM preincubated for 10 mins followed by Dabcyl-VGGTATAYGAFSRPGLE-(EDANS)-OH substrate addition measured after 2 hrs by FRET based assay (reference value: 100%); how it was run: as §1
Pseudomonas aeruginosa [19] = experiment: Antibacterial activity against Pseudomonas aeruginosa PAO1 after 16 to 20 hrs by broth microdilution method; assay type: functional; how it was run: as §2
Pseudomonas aeruginosa [20] = experiment: Antibacterial activity against efflux defective Pseudomonas aeruginosa PAO750 after 16 to 20 hrs by broth microdilution method; assay type: functional; how it was run: as §2
[21] = target: Signal peptidase I (Escherichia coli K-12) (UniProt P00803); experiment: Inhibition of Escherichia coli type 1 signal peptidase lepB assessed as residual activity at 0.1563 uM preincubated for 10 mins followed by Dabcyl-VGGTATAYGAFSRPGLE-(EDANS)-OH substrate addition measured after 2 hrs by FRET based assay (reference value: 100%); how it was run: as §1

Sequence of Signal peptidase I (Escherichia coli K-12) (P00803 whole entry): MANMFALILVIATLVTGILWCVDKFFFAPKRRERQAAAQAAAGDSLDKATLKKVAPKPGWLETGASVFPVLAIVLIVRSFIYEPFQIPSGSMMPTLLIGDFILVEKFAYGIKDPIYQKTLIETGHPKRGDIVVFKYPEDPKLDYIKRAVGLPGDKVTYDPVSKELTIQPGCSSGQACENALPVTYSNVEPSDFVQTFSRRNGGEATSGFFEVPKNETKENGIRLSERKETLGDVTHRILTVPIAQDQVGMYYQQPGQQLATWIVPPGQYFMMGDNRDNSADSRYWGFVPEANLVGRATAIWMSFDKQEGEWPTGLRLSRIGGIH
Sequence of Signal peptidase I (P00803 whole entry): as above

CCCCCCc1ccc(-c2ccc(C(=O)N[C@@H](CCCN)C(=O)N[C@H](C(=O)N[C@@H](C)C(=O)N[C@@H](CC(N)=O)C(=O)N[C@@H](C)B(O)O)[C@@H](C)O)cc2)cc1 ({Benzoyl(4-(4-hexylphenyl))}-[Orn]TAN-boroAla)
Activity [1]: 6.7%
Activity [2]: 84.8%
Activity [3]: 97.7%
Activity [4]: 15.6%
MIC (Klebsiella pneumoniae): 2 µg/mL (≈ 2.65 µM)
hemolysis at 0.75 h, 100 µM [5]: 4.8%
MIC (Escherichia coli [6]): 0.5 µg/mL (≈ 0.663 µM)
Activity [7]: 87%
Activity [8]: 20.6%
MIC (Staphylococcus aureus): 0.025 µg/mL (≈ 0.0332 µM)
Activity [9]: 20.3%
MIC (Escherichia coli [10]): 1 µg/mL (≈ 1.33 µM)
Activity [11]: 25.7%
IC50 (Signal peptidase I): 52 nM
MIC (Escherichia coli [12]): 8 µg/mL (≈ 10.6 µM)
Activity [13]: 95.9%
IC50 (HepG2): 10.1 µM
Activity [14]: 8.8%
Activity [15]: 93.9%
Activity [16]: 89.3%
Activity [17]: 57.5%
MIC (Acinetobacter baumannii): 4 µg/mL (≈ 5.31 µM)
Activity [18]: 5.8%
MIC (Pseudomonas aeruginosa [19]): 64 µg/mL (≈ 84.9 µM)
MIC (Pseudomonas aeruginosa [20]): 16 µg/mL (≈ 21.2 µM)
Activity [21]: 19.2%

CCCCCCc1ccc(-c2ccc(C(=O)N[C@@H](CCCN)C(=O)N[C@H](C(=O)N[C@@H](C)C(=O)N[C@H]3Cc4cn(nn4)CCCN4C[C@@H]5OB(O[C@@H]5C4)[C@H](C)NC3=O)[C@@H](C)O)cc2)cc1
Activity [1]: 14.9%
Activity [2]: 68.6%
Activity [3]: 85.6%
Activity [4]: 32.8%
MIC (Klebsiella pneumoniae): 32 µg/mL (≈ 36.2 µM)
hemolysis at 0.75 h, 100 µM [5]: 17.4%
MIC (Escherichia coli [6]): 8 µg/mL (≈ 9.04 µM)
Activity [7]: 86.2%
Activity [8]: 35.3%
MIC (Staphylococcus aureus): 32 µg/mL (≈ 36.2 µM)
Activity [9]: 43%
MIC (Escherichia coli [10]): 8 µg/mL (≈ 9.04 µM)
Activity [11]: 42.8%
IC50 (Signal peptidase I): 105 nM
MIC (Escherichia coli [12]): 32 µg/mL (≈ 36.2 µM)
Activity [13]: 89.5%
IC50 (HepG2): 4 µM
Activity [14]: 28.1%
Activity [15]: 80.9%
Activity [16]: 76.7%
Activity [17]: 47.9%
MIC (Acinetobacter baumannii): 16 µg/mL (≈ 18.1 µM)
Activity [18]: 5.6%
MIC (Pseudomonas aeruginosa [19]): > 64 µg/mL
MIC (Pseudomonas aeruginosa [20]): 64 µg/mL (≈ 72.3 µM)
Activity [21]: 47.3%
